For experiment [1], the system named is Mycobacterium tuberculosis. As to the kind of experiment: Antitubercular activity against linezolid-resistant Mycobacterium tuberculosis incubated for 7 days by microplate alamar blue assay. The settings on record: 168 h, time 7 day. The class given is functional. The essentials:
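MIC determined by microplate alamar blue assay (MABA) following a published protocol.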
A general note: Alamar Blue is a resazurin reagent that responds to reducing activity.

Experiment [2] in a line: Ratio of MIC for antitubercular activity against linezolid-resistant Mycobacterium tuberculosis to MIC for antitubercular activity against Mycobacterium tuberculosis H37Rv. The class given is functional.

Values after ≈ are worked out from the molar mass of the structure shown.

On to `NNC(=O)c1ccncc1` [ISONIAZID], for which, in experiment [1], the MIC came out at 0.04 µg/mL (≈ 0.292 µM). Turning to `CC(=O)NC[C@H]1CN(c2ccc(N3CCSCC3)c(F)c2)C(=O)O1` [SUTEZOLID], in experiment [2], the Ratio amounted to 4. The compound further displayed an MIC in experiment [1] of 0.96 µg/mL (≈ 2.72 µM).

Regarding `CO[C@H]1/C=C/O[C@@]2(C)Oc3c(C)c(O)c4c(O)c(c(/C=N/N5CCN(C)CC5)c(O)c4c3C2=O)NC(=O)/C(C)=C\C=C\[C@H](C)[C@H](O)[C@@H](C)[C@@H](O)[C@@H](C)[C@H](OC(C)=O)[C@@H]1C` [RIFAMPIN], the minimal inhibitory concentration (MIC) in experiment [1] came out at 0.03 µg/mL (≈ 0.0365 µM). As for `CC(=O)NC[C@@H]1OC(=O)N2c3cc(F)c(N4CC[S+]([O-])CC4)cc3OC[C@@H]12`, the Ratio in experiment [2] was found to be 4. Besides, in experiment [1], the MIC is 6.68 µg/mL (≈ 16.8 µM).

Consider `CC(=O)NC[C@@H]1OC(=O)N2c3cc(F)c(N4CCSCC4)cc3OC[C@@H]12` [listing 1 of 2 here], for which the Ratio in experiment [2] is 4.

In turn, `CC(=O)NC[C@H]1CN(c2ccc(N3CCOCC3)c(F)c2)C(=O)O1` [LINEZOLID] registered an MIC in experiment [1] of 3.92 µg/mL (≈ 11.6 µM). `CC(=O)NC[C@@H]1OC(=O)N2c3cc(F)c(N4CCSCC4)cc3OC[C@@H]12` [listing 2 of 2 here] returned a minimal inhibitory concentration (MIC) in experiment [1] of 0.24 µg/mL (≈ 0.629 µM).

By MIC is commonly meant the lowest concentration found to suppress growth. Lower therefore signals a more susceptible organism.

These data come from ChEMBL document CHEMBL4725282, “Discovery of a Conformationally Constrained Oxazolidinone with Improved Safety and Efficacy Profiles for the Treatment of Multidrug-Resistant Tuberculosis” (J Med Chem, 2020).
